Source: ChEMBL document CHEMBL1909567, “Synthesis and structure-activity relationship studies in translocator protein ligands based on a pyrazolo[3,4-b]quinoline scaffold” (J Med Chem, 2011)
pIC50: −log10 of the molar value.

Tests used:
Translocator protein = Translocator protein (Rattus norvegicus, UniProt P16257); experiment: Displacement of [3H]PK11195 from TSPO in Sprague-Dawley rat brain homogenates after 90 mins by liquid scintillation spectrometry; format: tissue-based
Mus musculus [1] = experiment: Antianxiety activity in mouse assessed as increase in time spent in illuminated area at 3 mg/kg, po after 30 mins by light/dark box test (reference value: 116.4 +/- 7.5 sec); format: functional
In short: (§1)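 Male mice, housed 15 per cage, placed in the test room 24 h before testing for acclimatization. Drugs were given po in 1% carboxymethylcellulose at 10 mL/kg, 30 min before the light/dark box test. Time spent in the light box (s) was recorded. Values are mean ± SEM of at least 8 mice per group. ANOVA with Fisher's PLSD was used against vehicle.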

Mus musculus [2] = experiment: Antianxiety activity in mouse assessed as increase in time spent in illuminated area at 10 mg/kg, po after 30 mins by light/dark box test (reference value: 116.4 +/- 7.5 sec); format: functional; in short: as §1
Mus musculus [3] = experiment: Antianxiety activity in mouse assessed as increase in time spent in illuminated area at 1 mg/kg, po by light/dark box test (reference value: 116.4 +/- 7.5 sec); format: functional; in short: as §1
Rattus norvegicus [4] = experiment: Antinociceptive activity in rat peripheral mononeuropathy model assessed as decrease in left paw pressure at 5 mg/kg, po after 15 mins by analgesimetry (reference value: 63.5 +/- 2.8 g); format: functional
Rattus norvegicus [5] = experiment: Antinociceptive activity in rat peripheral mononeuropathy model assessed as decrease in left paw pressure at 5 mg/kg, po after 30 mins by analgesimetry (reference value: 59.65 +/- 2.6 g); format: functional
Rattus norvegicus [6] = experiment: Antinociceptive activity in rat peripheral mononeuropathy model assessed as decrease in left paw pressure at 5 mg/kg, po after 45 mins by analgesimetry (reference value: 63.0 +/- 2.4 g); format: functional
Rattus norvegicus [7] = experiment: Antinociceptive activity in rat peripheral mononeuropathy model assessed as decrease in left paw pressure at 50 mg/kg, po after 15 mins by analgesimetry (reference value: 63.5 +/- 2.8 g); format: functional
Rattus norvegicus [8] = experiment: Antinociceptive activity in rat peripheral mononeuropathy model assessed as decrease in left paw pressure at 50 mg/kg, po after 30 mins by analgesimetry (reference value: 59.65 +/- 2.6 g); format: functional
Rattus norvegicus [9] = experiment: Antinociceptive activity in rat peripheral mononeuropathy model assessed as decrease in left paw pressure at 50 mg/kg, po after 45 mins by analgesimetry (reference value: 63.0 +/- 2.4 g); format: functional
Rattus norvegicus [10] = experiment: Antinociceptive activity in rat peripheral mononeuropathy model assessed as decrease in right paw pressure at 5 mg/kg, po after 15 mins by analgesimetry (reference value: 34.8 +/- 3.7 g); format: functional
Rattus norvegicus [11] = experiment: Antinociceptive activity in rat peripheral mononeuropathy model assessed as decrease in right paw pressure at 5 mg/kg, po after 30 mins by analgesimetry (reference value: 31.3 +/- 2.8 g); format: functional
Rattus norvegicus [12] = experiment: Antinociceptive activity in rat peripheral mononeuropathy model assessed as decrease in right paw pressure at 5 mg/kg, po after 45 mins by analgesimetry (reference value: 32.9 +/- 2.6 g); format: functional
Rattus norvegicus [13] = experiment: Antinociceptive activity in rat peripheral mononeuropathy model assessed as decrease in right paw pressure at 50 mg/kg, po after 15 mins by analgesimetry (reference value: 34.8 +/- 3.7 g); format: functional
Rattus norvegicus [14] = experiment: Antinociceptive activity in rat peripheral mononeuropathy model assessed as decrease in right paw pressure at 50 mg/kg, po after 30 mins by analgesimetry (reference value: 31.3 +/- 2.8 g); format: functional
Rattus norvegicus [15] = experiment: Antinociceptive activity in rat peripheral mononeuropathy model assessed as decrease in right paw pressure at 50 mg/kg, po after 45 mins by analgesimetry (reference value: 32.9 +/- 2.6 g); format: functional
Mus musculus [16] = experiment: Antianxiety activity in mouse assessed as increase in time spent in illuminated area at 30 mg/kg, po after 30 mins by light/dark box test (reference value: 116.4 +/- 7.5 sec); format: functional; in short: as §1

Chain of Translocator protein (P16257 whole entry, looked up): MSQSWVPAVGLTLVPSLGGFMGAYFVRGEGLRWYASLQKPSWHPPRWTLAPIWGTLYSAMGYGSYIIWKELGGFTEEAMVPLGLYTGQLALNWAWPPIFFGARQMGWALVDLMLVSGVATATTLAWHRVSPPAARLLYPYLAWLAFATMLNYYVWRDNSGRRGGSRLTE

**Q.** `Cc1c2ccccc2nc2c1c(=O)n(-c1ccc(Cl)cc1)n2CC(=O)N(C)c1ccc(Cl)cc1` was tested. Which pIC50 (Translocator protein) did it give?
**A.** 7.80

**Q.** What about the Time (Mus musculus [1]) of the same compound?
**A.** 135.2 s

**Q.** And the Time (Mus musculus [2])?
**A.** 169 s

**Q.** And the Time (Mus musculus [3])?
**A.** 108.9 s

**Q.** What about the Activity (Rattus norvegicus [4]) of the same compound?
**A.** 61.4 g

**Q.** What about the Activity (Rattus norvegicus [5]) of the same compound?
**A.** 58.4 g

**Q.** And the Activity (Rattus norvegicus [6])?
**A.** 63.8 g

**Q.** What about the Activity (Rattus norvegicus [7]) of the same compound?
**A.** 62.2 g

**Q.** What about the Activity (Rattus norvegicus [8]) of the same compound?
**A.** 61.8 g

**Q.** What about the Activity (Rattus norvegicus [9]) of the same compound?
**A.** 64.8 g

**Q.** What about the Activity (Rattus norvegicus [10]) of the same compound?
**A.** 44.8 g

**Q.** And the Activity (Rattus norvegicus [11])?
**A.** 35.8 g

**Q.** And the Activity (Rattus norvegicus [12])?
**A.** 32.7 g

**Q.** And the Activity (Rattus norvegicus [13])?
**A.** 56.3 g

**Q.** And the Activity (Rattus norvegicus [14])?
**A.** 49.4 g

**Q.** And the Activity (Rattus norvegicus [15])?
**A.** 42.5 g

**Q.** `Cc1c2ccccc2nc2c1c(=O)n(-c1ccccc1)n2CC(=O)N(C)c1ccc(Cl)cc1` was tested. Which pIC50 (Translocator protein) did it give?
**A.** 8.74

**Q.** And the Time (Mus musculus [1])?
**A.** 103.8 s

**Q.** And the Time (Mus musculus [2])?
**A.** 112.3 s

**Q.** What about the Time (Mus musculus [16]) of the same compound?
**A.** 107.6 s

**Q.** And the Activity (Rattus norvegicus [4])?
**A.** 57.8 g

**Q.** What about the Activity (Rattus norvegicus [5]) of the same compound?
**A.** 63.6 g

**Q.** What about the Activity (Rattus norvegicus [6]) of the same compound?
**A.** 61.4 g

**Q.** And the Activity (Rattus norvegicus [7])?
**A.** 61 g

**Q.** What about the Activity (Rattus norvegicus [8]) of the same compound?
**A.** 58 g

**Q.** And the Activity (Rattus norvegicus [9])?
**A.** 59 g

**Q.** What about the Activity (Rattus norvegicus [10]) of the same compound?
**A.** 39.2 g

**Q.** And the Activity (Rattus norvegicus [11])?
**A.** 35.9 g

**Q.** And the Activity (Rattus norvegicus [12])?
**A.** 33.4 g

**Q.** What about the Activity (Rattus norvegicus [13]) of the same compound?
**A.** 48.1 g

**Q.** What about the Activity (Rattus norvegicus [14]) of the same compound?
**A.** 44 g

**Q.** And the Activity (Rattus norvegicus [15])?
**A.** 37 g

**Q.** How did the pIC50 (Translocator protein) turn out when `CCCCN(C)C(=O)Cn1c2nn(-c3ccccc3)c(=O)c-2c(C)c2ccccc21` was run?
**A.** 9.85

**Q.** What about the Time (Mus musculus [1]) of the same compound?
**A.** 117.4 s

**Q.** And the Time (Mus musculus [2])?
**A.** 151.5 s

**Q.** And the Time (Mus musculus [3])?
**A.** 103.7 s

**Q.** With `CCN(Cc1ccccc1)C(=O)Cn1c2nc3ccccc3c(C)c2c(=O)n1-c1ccccc1` as the compound, how does the pIC50 (Translocator protein) read?
**A.** 6.66

**Q.** How did the pIC50 (Translocator protein) turn out when `CCN(CC)C(=O)Cn1c2nc3ccccc3c(C)c2c(=O)n1-c1ccc(F)cc1` was run?
**A.** 5.64

**Q.** How did the pIC50 (Translocator protein) turn out when `Cc1c2ccccc2nc2c1c(=O)n(-c1ccccc1)n2CC(=O)N(Cc1ccccc1)Cc1ccccc1` was run?
**A.** 5.46

**Q.** How did the pIC50 (Translocator protein) turn out when `Cc1c2ccccc2nc2c1c(=O)n(-c1ccccc1)n2CC(=O)N(C(C)C)C(C)C` was run?
**A.** 5.86

**Q.** With `CCCCN(C)C(=O)Cn1c2nc3ccccc3c(C)c2c(=O)n1-c1ccc(Cl)cc1` as the compound, how does the pIC50 (Translocator protein) read?
**A.** 6.84

**Q.** With `CCN(Cc1ccccc1)C(=O)Cn1c(=O)n(C)c2cnc(-c3ccccc3)nc21` as the compound, how does the Time (Mus musculus [1]) read?
**A.** 137.3 s

**Q.** What about the Time (Mus musculus [2]) of the same compound?
**A.** 162.3 s

**Q.** What about the Time (Mus musculus [3]) of the same compound?
**A.** 110.8 s

**Q.** How did the pIC50 (Translocator protein) turn out when `CCN(CC)C(=O)Cn1c2nc3ccccc3c(C)c2c(=O)n1-c1ccccc1` was run?
**A.** 6.74

**Q.** How did the pIC50 (Translocator protein) turn out when `CCCN(CCC)C(=O)Cn1c2nc3ccccc3c(C)c2c(=O)n1-c1ccc(Cl)cc1` was run?
**A.** 7.05

**Q.** With `CCCCN(C)C(=O)Cn1c2nc3ccccc3c(C)c2c(=O)n1-c1ccc(F)cc1` as the compound, how does the pIC50 (Translocator protein) read?
**A.** 6.96

**Q.** `CN1C(=O)CN=C(c2ccccc2)c2cc(Cl)ccc21` [DIAZEPAM] was tested. Which Time (Mus musculus [3]) did it give?
**A.** 171.63 s

**Q.** `CCCCN(CCCC)C(=O)Cn1c2nn(-c3ccccc3)c(=O)c-2c(C)c2ccccc21` was tested. Which pIC50 (Translocator protein) did it give?
**A.** 9.47

**Q.** `Cc1c2c(=O)n(-c3ccc(F)cc3)nc-2n(CC(=O)N(C)c2ccc(Cl)cc2)c2ccccc12` was tested. Which pIC50 (Translocator protein) did it give?
**A.** 9.55

**Q.** How did the pIC50 (Translocator protein) turn out when `CCCCN(Cc1ccccc1)C(=O)Cn1c2nc3ccccc3c(C)c2c(=O)n1-c1ccccc1` was run?
**A.** 6.16

**Q.** `CCCCN(CCCC)C(=O)Cn1c2nc3ccccc3c(C)c2c(=O)n1-c1ccccc1` was tested. Which pIC50 (Translocator protein) did it give?
**A.** 6.82

**Q.** How did the pIC50 (Translocator protein) turn out when `Cc1c2ccccc2nc2c1c(=O)n(-c1ccccc1)n2CC(=O)N(C)Cc1ccccc1` was run?
**A.** 6.06

**Q.** With `Cc1c2ccccc2nc2c1c(=O)n(-c1ccccc1)n2CC(=O)N(C)c1ccccc1` as the compound, how does the pIC50 (Translocator protein) read?
**A.** 6.93

**Q.** How did the pIC50 (Translocator protein) turn out when `Cc1c2ccccc2nc2c1c(=O)n(-c1ccc(F)cc1)n2CC(=O)N(C)c1ccc(Cl)cc1` was run?
**A.** 8.17

**Q.** What about the Time (Mus musculus [1]) of the same compound?
**A.** 106.8 s

**Q.** And the Time (Mus musculus [2])?
**A.** 117.5 s

**Q.** What about the Time (Mus musculus [16]) of the same compound?
**A.** 111.3 s

**Q.** What about the Activity (Rattus norvegicus [4]) of the same compound?
**A.** 58.7 g

**Q.** What about the Activity (Rattus norvegicus [5]) of the same compound?
**A.** 57.7 g

**Q.** What about the Activity (Rattus norvegicus [6]) of the same compound?
**A.** 64.1 g

**Q.** What about the Activity (Rattus norvegicus [7]) of the same compound?
**A.** 60.7 g

**Q.** What about the Activity (Rattus norvegicus [8]) of the same compound?
**A.** 59.3 g

**Q.** What about the Activity (Rattus norvegicus [9]) of the same compound?
**A.** 63.1 g

**Q.** What about the Activity (Rattus norvegicus [10]) of the same compound?
**A.** 35.6 g

**Q.** What about the Activity (Rattus norvegicus [11]) of the same compound?
**A.** 36.4 g

**Q.** What about the Activity (Rattus norvegicus [12]) of the same compound?
**A.** 36.3 g

**Q.** And the Activity (Rattus norvegicus [13])?
**A.** 49.4 g

**Q.** What about the Activity (Rattus norvegicus [14]) of the same compound?
**A.** 47.2 g

**Q.** What about the Activity (Rattus norvegicus [15]) of the same compound?
**A.** 36.3 g

**Q.** `COc1ccc(N(C)C(=O)Cn2c3nc4ccccc4c(C)c3c(=O)n2-c2ccccc2)cc1` was tested. Which pIC50 (Translocator protein) did it give?
**A.** 7.77

**Q.** `CCCCN(C)C(=O)Cn1c2nc3ccccc3c(C)c2c(=O)n1-c1ccccc1` was tested. Which pIC50 (Translocator protein) did it give?
**A.** 7.19

**Q.** How did the pIC50 (Translocator protein) turn out when `CCCCN(C)C(=O)Cn1c2nn(-c3ccc(F)cc3)c(=O)c-2c(C)c2ccccc21` was run?
**A.** 9.89

**Q.** How did the pIC50 (Translocator protein) turn out when `CCCN(CCC)C(=O)Cn1c2nc3ccccc3c(C)c2c(=O)n1-c1ccc(F)cc1` was run?
**A.** 7.06

**Q.** With `CCCN(CCC)C(=O)Cn1c2nc3ccccc3c(C)c2c(=O)n1-c1ccccc1` as the compound, how does the pIC50 (Translocator protein) read?
**A.** 7.05

**Q.** How did the pIC50 (Translocator protein) turn out when `Cc1c2c(=O)n(-c3ccccc3)nc-2n(CC(=O)N(C)c2ccc(Cl)cc2)c2ccccc12` was run?
**A.** 9.89

**Q.** With `CCN(CC)C(=O)Cn1c2nn(-c3ccccc3)c(=O)c-2c(C)c2ccccc21` as the compound, how does the pIC50 (Translocator protein) read?
**A.** 9.08

**Q.** `Cc1c2ccccc2nc2c1c(=O)n(-c1ccccc1)n2CC(=O)N(Cc1ccccc1)C(C)C` was tested. Which pIC50 (Translocator protein) did it give?
**A.** 6.52
